The target in series [1] is T1, Probable periplasmic serine endoprotease DegP-like (Chlamydia trachomatis, UniProt P18584).
T1 sequence (P18584 whole entry): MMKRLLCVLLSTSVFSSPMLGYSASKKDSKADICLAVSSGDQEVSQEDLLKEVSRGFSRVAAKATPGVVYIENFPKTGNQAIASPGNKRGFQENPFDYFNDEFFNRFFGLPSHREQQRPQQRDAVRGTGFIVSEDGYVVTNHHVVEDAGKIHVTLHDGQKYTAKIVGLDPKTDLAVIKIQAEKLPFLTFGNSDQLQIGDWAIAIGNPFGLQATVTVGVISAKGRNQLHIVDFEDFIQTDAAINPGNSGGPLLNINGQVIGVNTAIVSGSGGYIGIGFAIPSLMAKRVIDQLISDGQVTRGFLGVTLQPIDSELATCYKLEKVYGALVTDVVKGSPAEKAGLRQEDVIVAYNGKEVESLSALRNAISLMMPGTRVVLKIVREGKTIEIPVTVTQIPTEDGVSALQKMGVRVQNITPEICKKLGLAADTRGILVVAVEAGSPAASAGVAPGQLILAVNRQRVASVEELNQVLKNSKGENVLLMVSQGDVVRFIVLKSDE
In words: Inhibition of recombinant Chlamydia trachomatis HtrA serine protease using MeOCoum-ENLHLPLPI1F-D as substrate measured after 30 mins.

In series [2] the target is T2, Probable periplasmic serine endoprotease DegP-like (Chlamydia trachomatis) (UniProt P18584).
T2 sequence (whole entry): T1 sequence (P18584 whole entry)
In words: Potency index, ratio of JO146 IC50 to test compound IC50 for inhibition of recombinant Chlamydia trachomatis HtrA serine protease using MeOCoum-ENLHLPLPI1F-D as substrate measured after 30 mins.

Series [3] deals with HEp-2. In words: Cytotoxicity against human HEp-2 cells assessed as reduction in cell viability by measuring MTS reduction at 25 uM measured after 24 hrs by MTS assay relative to control. In kind it is toxicity, cell-based. The conditions noted are these: hep-2, 24 h. Put shortly: (§1)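 HEp-2 cells plated at 5000/well, treated 24 h after plating with 25 or 100 µM inhibitor, 1% v/v DMSO or medium alone, triplicate; after 24 h exposure, MTS/PMS added for 4 h and A490 read; viability expressed relative to DMSO control; mean ± SEM, n = 3.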
In general terms: Tetrazolium dyes change colour on reduction, which living cells bring about.

Series [4] relates to Chlamydia trachomatis. Briefly: Antibacterial activity against Chlamydia trachomatis D/UW-3/Cx infected in human HEp-2 cells assessed as reduction in bacterial titer below threshold at 50 uM administered at 16 hrs post infection and measured 44 hrs post infection. The format is functional, organism-based. The following applies: time 28.0 hrs. The gist of the method: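 C. trachomatis D (D/UW-3/Cx) in monolayers seeded 20,000 cells/well 24 h before infection; synchronised at 500 × g, 28 °C, 30 min; treated at 16 h PI (25, 50, 100 µM, triplicate) beside 1% v/v DMSO and media controls; harvested 44 h PI, passaged onto fresh monolayers, fixed, stained; IFU/mL compared against limit of detection.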

The test system of series [5] is Chlamydia pecorum. Briefly: Antibacterial activity against Chlamydia pecorum MC/MarsBar infected in human HEp-2 cells assessed as reduction in bacterial titre at 25 uM administered at 16 hrs post infection and measured 44 hrs post infection. The format is functional, organism-based. The conditions noted are these: time 28.0 hrs.
For series [6], the system named is HEp-2. In words: Cytotoxicity against human HEp-2 cells assessed as loss of cell integrity by measuring cytosolic LDH release at 25 to 100 uM […] by LDH assay. The format is toxicity, cell-based. The following applies: hep-2, 100 µM, dose 25-100 µM. Put shortly: (§2)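 HEp-2 cells at 5000/well, dosed 24 h after plating with 25 or 100 µM, 1% v/v DMSO or medium, triplicate; after 8 h treatment supernatant taken, incubated 30 min with CytoTox reagent then stop solution, A490 read; maximum release from untreated cells lysed with 0.8% v/v Triton X-100 45 min before harvest; extracellular LDH as % of maximum; n = 3.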
(In general: LDH leaks from cells whose membrane has failed.)

Series [7] relates to HEp-2. Briefly: Cytotoxicity against human HEp-2 cells assessed as reduction in cell viability measured after 24 hrs by MTS assay. The following applies: hep-2, 24 h. The format is toxicity, cell-based. The gist of the method:
as §1

Series [8] deals with HEp-2. Briefly: Cytotoxicity against human HEp-2 cells assessed as loss of cell integrity by measuring cytosolic LDH release at 25 to 100 uM […] by LDH assay relative to control. The format is toxicity, cell-based. The conditions noted are these: hep-2, 100 µM, dose 25-100 µM. Put shortly: as §2
The nature of series [9]: Cytotoxicity against human HEp-2 cells assessed as cell viability at 25 to 100 uM measured after 24 hrs by MTS assay relative to control. The following applies: dose 25-100 µM, read-out: Activity. In kind it is toxicity, cell-based. Put shortly: as §1
Series [10] deals with Chlamydia trachomatis. In words: Antibacterial activity against Chlamydia trachomatis D/UW-3/Cx infected in human HEp-2 cells assessed as reduction in bacterial titer at 25 to 100 uM administered at 16 hrs post infection and measured 44 hrs post infection. In kind it is functional, organism-based. The conditions noted are these: dose 25-100 µM, time 28.0 hrs.
Series [11] concerns Chlamydia pecorum. Briefly: Antibacterial activity against Chlamydia pecorum MC/MarsBar infected in human HEp-2 cells assessed as reduction in bacterial titre at 25 to 100 uM administered at 16 hrs post infection and measured 44 hrs post infection. The conditions noted are these: dose 25-100 µM, time 28.0 hrs. The format is functional, organism-based.
Series [12] has as its system HEp-2. Briefly: Cytotoxicity against human HEp-2 cells assessed as loss of cell integrity by measuring cytosolic LDH release at 100 uM […] by LDH assay. The format is toxicity, cell-based. The following applies: hep-2, 100 µM. The gist of the method:
as §2

Series [13] in a line: Cytotoxicity against human HEp-2 cells assessed as cell viability at 100 uM measured after 24 hrs by MTS assay relative to control. In kind it is toxicity, cell-based. The conditions noted are these: read-out: Activity. Put shortly:
as §1

The source made the active and inactive calls.

As a reminder, the IC50 is the midpoint of a concentration-inhibition curve.

Take `CC(C)C(NC(=O)[C@@H]1CCCN1C(=O)[C@@H](NC(=O)OC(C)(C)C)C(C)C)P(=O)(Oc1ccccc1)Oc1ccccc1` (some centres not stated): the 50% inhibitory concentration (IC50) in [1] came to 21.9 µM.

Take `CC(C)C(NC(=O)[C@@H]1CCCN1C(=O)[C@@H](NC(=O)OC(C)(C)C)C(C)(C)C)P(=O)(Oc1ccccc1)Oc1ccccc1` (some centres not stated): in [2], the Ratio IC50 was 1.38. The IC50 in [1] was 15.9 µM.

For the compound `CC(C)C(NC(=O)[C@@H]1C[C@@H](c2ccccc2)CN1C(=O)[C@@H](NC(=O)OC(C)(C)C)C(C)(C)C)P(=O)(Oc1ccccc1)Oc1ccccc1` (mixture of isomers), the values for the Activity in the series on HEp-2 [3] and in the series on HEp-2 [6] were < 30% and “Non-Toxic”, respectively. Besides, the result in the series on Chlamydia trachomatis [4] and in the series with Chlamydia pecorum [5] was Active. The IC50 in series [1] was determined as 59.5 µM.

`CC(C)C(NC(=O)[C@@H]1C[C@@H](OC(=O)CN)CN1C(=O)[C@@H](NC(=O)OC(C)(C)C)C(C)(C)C)P(=O)(Oc1ccccc1)Oc1ccccc1` (mixture of isomers): the Activity in the series with HEp-2 [3] is < 30%; in the series with HEp-2 [6], “Non-Toxic”. Besides, the half-maximal inhibitory concentration (IC50) in series [1] amounted to 13.9 µM.

In the case of `CC(C)C(NC(=O)[C@@H]1C[C@@H](n2cc(C(N)=O)nn2)CN1C(=O)[C@@H](NC(=O)OC(C)(C)C)C(C)(C)C)P(=O)(Oc1ccccc1)Oc1ccccc1` (mixture of isomers), the Activity result in the series with HEp-2 [7] is on record as “Non-Toxic”.

For `CC(C)C(NC(=O)[C@@H]1C[C@@H](C2CCCCC2)CN1C(=O)[C@@H](NC(=O)OC(C)(C)C)C(C)(C)C)P(=O)(Oc1ccccc1)Oc1ccccc1` (mixture of isomers), the result with Chlamydia trachomatis [4] and in the series with Chlamydia pecorum [5] was Active. In the series with HEp-2 [8], the Activity turned out to be 80%. Moreover, the viability at 24 h, up to 100 µM in series [9] is 10%. Also, in series [1], the IC50 was determined as 163 µM.

Take `CC(C)C(NC(=O)[C@@H]1C[C@@H](n2nnc(O)c2O)CN1C(=O)[C@@H](NC(=O)OC(C)(C)C)C(C)(C)C)P(=O)(Oc1ccccc1)Oc1ccccc1` (mixture of isomers): the Activity entry in the series with HEp-2 [7] is reported as “Non-Toxic”.

`CC(C)C(NC(=O)[C@@H]1C[C@@H](n2cc(CO)nn2)CN1C(=O)[C@@H](NC(=O)OC(C)(C)C)C(C)(C)C)P(=O)(Oc1ccccc1)Oc1ccccc1` (mixture of isomers): the Activity entry in the series with HEp-2 [7] was “Non-Toxic”. Also, the result in the series with Chlamydia trachomatis [10] was Active. Besides, in series [1], the IC50 is 79.7 µM.

For the compound `CC(C)C(NC(=O)[C@@H]1C[C@@H](n2nncc2C(C)(C)O)CN1C(=O)[C@@H](NC(=O)OC(C)(C)C)C(C)(C)C)P(=O)(Oc1ccccc1)Oc1ccccc1` (mixture of isomers), the Activity entry in the series with HEp-2 [7] is listed as “Non-Toxic”. In addition, the result in the series with Chlamydia trachomatis [10] was Active. In addition, in series [1], the IC50 is 95.7 µM.

With `CC(C)C(NC(=O)[C@@H]1C[C@H](n2nncc2C(C)(C)O)CN1C(=O)[C@@H](NC(=O)OC(C)(C)C)C(C)(C)C)P(=O)(Oc1ccccc1)Oc1ccccc1` (mixture of isomers), the Activity result in the series with HEp-2 [7] is “Non-Toxic”. For the same compound, the outcome with Chlamydia trachomatis [10] and in the series on Chlamydia pecorum [11] was Active. Besides, the IC50 in series [1] was 30.3 µM.

For `CC(C)C(NC(=O)[C@@H]1C[C@@H](n2cc(C(C)(C)O)nn2)CN1C(=O)[C@@H](NC(=O)OC(C)(C)C)C(C)(C)C)P(=O)(Oc1ccccc1)Oc1ccccc1` (mixture of isomers), the Activity entry in the series with HEp-2 [7] is “Non-Toxic”. The half-maximal inhibitory concentration (IC50) in series [1] is 71.6 µM.

For the compound `CC(C)C(NC(=O)[C@@H]1C[C@@H](n2nncc2C(N)=O)CN1C(=O)[C@@H](NC(=O)OC(C)(C)C)C(C)(C)C)P(=O)(Oc1ccccc1)Oc1ccccc1` (mixture of isomers), in the series on HEp-2 [7], the Activity result was “Non-Toxic”. For the same compound, the outcome in the series with Chlamydia trachomatis [10] and with Chlamydia pecorum [11] was Active.

As to `CC(C)C(NC(=O)[C@@H]1C[C@@H](O)CN1C(=O)[C@@H](NC(=O)OC(C)(C)C)C(C)(C)C)P(=O)(Oc1ccccc1)Oc1ccccc1` (mixture of isomers), the Activity with HEp-2 [3] is < 30%; in the series with HEp-2 [6] it was “Non-Toxic”. Also, the half-maximal inhibitory concentration (IC50) in series [1] was 14.2 µM.

`CC(=O)O[C@@H]1C[C@@H](C(=O)NC(C(C)C)P(=O)(Oc2ccccc2)Oc2ccccc2)N(C(=O)[C@@H](NC(=O)OC(C)(C)C)C(C)(C)C)C1` (mixture of isomers): the results for the Activity in the series with HEp-2 [3] and in the series on HEp-2 [6] were < 30% and “Non-Toxic”, respectively. Besides, the result in the series on Chlamydia trachomatis [4] and in the series with Chlamydia pecorum [5] was Active. For the same compound, the IC50 in series [1] came to 3.86 µM.

On to `CC(C)C(NC(=O)[C@@H]1C[C@H](O)CN1C(=O)[C@@H](NC(=O)OC(C)(C)C)C(C)(C)C)P(=O)(Oc1ccccc1)Oc1ccccc1` (mixture of isomers), for which the Activity in the series with HEp-2 [3] is given as < 30%; with HEp-2 [6], “Non-Toxic”. Besides, the IC50 in series [1] was determined as 48.7 µM.

`CC(C)C(NC(=O)[C@@H]1C[C@H](n2nnc(O)c2O)CN1C(=O)[C@@H](NC(=O)OC(C)(C)C)C(C)(C)C)P(=O)(Oc1ccccc1)Oc1ccccc1` (mixture of isomers): the Activity entry with HEp-2 [7] is “Non-Toxic”. In [1], the IC50 came out at 23 µM.

With `CC(C)C(NC(=O)[C@@H]1C[C@H](n2cc(CO)nn2)CN1C(=O)[C@@H](NC(=O)OC(C)(C)C)C(C)(C)C)P(=O)(Oc1ccccc1)Oc1ccccc1` (mixture of isomers), the Activity result with HEp-2 [7] is recorded as “Non-Toxic”.

Consider `CC(C)C(NC(=O)[C@@H]1C[C@@H](OC(=O)CCN)CN1C(=O)[C@@H](NC(=O)OC(C)(C)C)C(C)(C)C)P(=O)(Oc1ccccc1)Oc1ccccc1` (mixture of isomers), for which the Activity is listed as < 30% with HEp-2 [3] and “Non-Toxic” with HEp-2 [6]. In series [1], the IC50 was determined as 15.3 µM.

Regarding `CC(C)C(NC(=O)[C@@H]1CCCCN1C(=O)[C@@H](NC(=O)OC(C)(C)C)C(C)(C)C)P(=O)(Oc1ccccc1)Oc1ccccc1` (mixture of isomers), the Activity in the series with HEp-2 [3] is < 30%; with HEp-2 [12], “Non-Toxic”; in the series with HEp-2 [6] it was “Non-Toxic”. Moreover, the outcome in the series with Chlamydia trachomatis [4] and in the series on Chlamydia pecorum [5] was Active. Further, the viability at 24 h, 100 µM in [13] was determined as 50%. Further, in series [1], the IC50 came to 81.8 µM.

(Values after ChEMBL document CHEMBL5154695, “Design, synthesis and biological evaluation of P2-modified proline analogues targeting the HtrA serine protease in Chlamydia” (Eur J Med Chem, 2022).)
